Screening results from PubChem.
Shown are actives, neighbours in structure and some others; about 4.1% of the full set was active somewhere.
MrgX1 allo act: human MrgX1 positive allosteric modulation, primary screen | MrgX1-HEK293, Fluo-4 calcium flux, FDSS; active compounds read high | B-score at 10 µM | 310,000 tested, 0.63% active | AID 588675;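 active = plate-corrected calcium response at least 3 library SD above typical, normal starting fluorescence, not activating the receptor alone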;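 also: compound read alongside a low EC10 to EC30 dose of BAM8-22 agonist; peak minus trough fluorescence over baseline measured at the second addition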
Target sequence (Q96LB2 whole entry, looked up): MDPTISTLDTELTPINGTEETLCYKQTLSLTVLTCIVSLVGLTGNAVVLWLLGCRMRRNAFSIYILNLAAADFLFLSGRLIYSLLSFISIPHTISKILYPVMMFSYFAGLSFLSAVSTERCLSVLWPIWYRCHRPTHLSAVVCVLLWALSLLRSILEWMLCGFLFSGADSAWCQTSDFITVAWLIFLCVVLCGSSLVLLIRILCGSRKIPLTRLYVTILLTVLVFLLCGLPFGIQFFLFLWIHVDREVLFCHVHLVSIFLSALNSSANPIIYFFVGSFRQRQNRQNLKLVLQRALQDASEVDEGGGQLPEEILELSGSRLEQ
MrgX1 antag: antagonists of human MrgX1 receptor; Q96LB2; MRGX1-HEK293 calcium flux, Fluo-4, BAM8-22 antagonism; active compounds read low; B-score at 10 µM; 310,000 tested, 1.3% active; AID 588676;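 active = calcium-response B-score plate-corrected more than 3 library SD below zero, starting fluorescence within 5 deviations, no agonist response on first addition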;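 also: peak minus trough fluorescence over baseline after final BAM8-22 challenge near maximal dose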
RGS4 inh: human RGS4 inhibition; P49798; HEK293 M3R/RGS4 inducible, Fluo-4 calcium flux; active compounds read high; triggered by carbachol at its EC20; B-score at 10 µM; 310,000 tested, 0.45% active; AID 463165;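 active = B-score, a plate-corrected calcium signal, over three deviations above library mean, with baseline fluorescence within five deviations of library mean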;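 also: RGS4 expression induced by doxycycline in cells with stable M3 receptor; B-score is computed from the integrated fluorescence ratio over baseline after carbachol; higher B-score means a larger calcium signal and so more RGS4 inhibition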
Target sequence (P49798 whole entry, looked up): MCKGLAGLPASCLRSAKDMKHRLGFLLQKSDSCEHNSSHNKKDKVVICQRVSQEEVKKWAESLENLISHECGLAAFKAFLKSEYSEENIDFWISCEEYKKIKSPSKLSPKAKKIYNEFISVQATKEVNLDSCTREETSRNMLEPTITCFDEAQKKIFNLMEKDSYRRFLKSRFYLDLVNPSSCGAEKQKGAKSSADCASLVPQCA
Kir21 inh: blocks the mouse Kir2.1 inward-rectifier potassium channel; B-score at 10 µM; 310,000 tested, 0.85% active; HEK293-Kir2.1, FluxOR thallium flux fluorescence; active compounds read low;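 active = fluorescence ratio B-score at or below minus 3 SD of library scores, with starting-brightness B-score within 2 SD, cut at about -4.2 in these data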;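 also: channel flux triggered by added potassium and thallium sulfate stimulus; B-score of peak minus minimum fluorescence over baseline after thallium stimulus; more negative B-score means stronger Kir2.1 block with less thallium influx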
MrgX1 agonist: agonists of human MrgX1 receptor; MrgX1-HEK293 cells, Fluo-4 calcium fluorescence, agonist mode; active compounds read high; B-score at 10 µM; 310,000 tested, 0.44% active;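 active = calcium response B-score plate-corrected fluorescence ratio at least 3 library SD, with starting fluorescence B-score inside 5 SD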
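Test system: HEK293 cells stably expressing human MrgX1 receptor; amount: 15,000 cells per well; doses: compound delivered in addition one of three; times: overnight plating before 1 h dye loading; detection: Fluo-4 NW calcium-flux fluorescence, kinetic read; read-out basis: B-scored fluorescence response ratio; controls: positive and negative controls per plate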
RGS4 act: RGS4 potentiation or activation. HEK293 M3R/inducible RGS4, carbachol calcium flux Fluo4; active compounds read low. B-score at 10 µM. 310,000 tested, 0.92% active;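 active = B-score of the integrated calcium signal more than 4 SD below the library mean, with starting fluorescence not abnormally high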;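 also: negative B-score means reduced calcium response which marks RGS4 activation or potentiation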
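Reagent: ECmax carbachol challenge; Test system: M3R-expressing HEK293 line, RGS4 induced by doxycycline; Schedule: overnight RGS4 induction, 30 min dye load 37 °C, 20 min compound RT; Detection: calcium dye Fluo4 fluorescence; Read-out: Agonist-evoked peak-minus-minimum fluorescence over baseline, integrated ratio, B score.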
Of the large screens only hits and unclear results are named; the others gave an inactive call; ! = a repeat was not active.

COc1ccc(OC)c(CN2CCC(Cc3ccccc3)CC2)c1	none
Cc1cccc(Nc2c3c(nc4ccccc24)CCC3)c1	Kir21 inh -6
COc1cccc(/C=C2\SC(=S)N(C(C(=O)O)c3ccccc3)C2=O)c1OC (centres undefined)	none
CCOCCCNCc1ccc(OCc2ccccc2Cl)cc1	Kir21 inh -4.3
NC(=O)c1ccc(NCc2ccco2)c([N+](=O)[O-])c1	none
CC(NC(=O)Nc1ccc(Cl)cc1)C1CCCO1 (centres undefined)	none
CCc1cc(Br)ccc1NC(=S)NCCc1ccccc1	Kir21 inh -7.87
COC(C/C=C/[C@@H](O)COCc1ccccc1)OC	none
Oc1ccc(/C=N/n2c(C3CCCCC3)n[nH]c2=S)c(O)c1	none
COc1cccc(OC)c1C(=O)Nc1ccc(N2CCN(S(C)(=O)=O)CC2)cc1	none
COc1cc(Cl)ccc1OCc1cc(C(=O)N(C)CC2CCCCO2)no1 (centres undefined)	Kir21 inh -4.5
CCCNC(=O)COC(=O)c1cc(-c2ccc(OC)cc2)nc2ccccc12	none
Cc1ccc(C2C3=C(NCCN=C3c3ccccc3)C(=O)N2c2ccccc2)cc1 (centres undefined)	Kir21 inh -8.8
Cc1ccccc1NS(=O)(=O)c1cc(OCC(N)=O)c(C)cc1Cl	none
CC(=O)Nc1ccccc1OCC(=O)c1cc(C)n(Cc2cccs2)c1C	MrgX1 agonist 47.6
O=C(CCc1ccccc1)NC(=S)Nc1cccc(C(=O)O)c1	none
Cc1cc(-c2nn(-c3ccccc3F)cc2CN2CCC(O)CC2)c(C)s1	none
Cc1cc(C(=O)COc2cccnc2[N+](=O)[O-])c(C)n1Cc1cccs1	none
Cc1n[nH]c(C)c1S(=O)(=O)N1CCOCC1	none
COc1ccc(OCCn2c(=N)n(CCO)c3ccccc32)cc1	none
CN(c1ccc(Cl)cc1)c1cc(=O)n(C)c2ccccc12	Kir21 inh -7
CC(C)C(NC(=O)CSCc1ccc([N+](=O)[O-])cc1)C(C)C	Kir21 inh -4.5
O=C(CCC1CCCCC1)NCCN1C2=NC[C@@H](Cc3ccccc3)N2C[C@H]1Cc1ccc(O)cc1	Kir21 inh -4.5, RGS4 act -7.1
O=[N+]([O-])c1ccccc1S(=O)(=O)Nc1cccc(-c2ccc3nncn3n2)c1	MrgX1 agonist 26.7
CCn1nc(C)cc1-c1nnc(Sc2ncc([N+](=O)[O-])s2)n1C	MrgX1 agonist 38, RGS4 act -7.9
CCCCCCc1cc2cc(-c3nnc(-c4ccccc4OC)o3)c(=O)oc2cc1O	none
CCn1c2ccccc2c2cc(CNCc3ccc(OC)cc3OC)ccc21	Kir21 inh -9.8
COC(=O)N/N=C/c1c(C)c(C(=O)c2ccc(F)cc2)n2ccccc12	none
COc1cc(NC(=O)c2cc3cccc(OC)c3o2)cc(C(=O)Nc2cccc(C(F)(F)F)c2)c1	MrgX1 antag -5.2, RGS4 act -8.2
Cc1cc(C)cc(NC(=O)COC(=O)c2n[nH]c3ccccc23)c1	none
CC(C)(C)NC(=O)Cn1cc(C#N)c2cc(Br)ccc21	none
COc1ccc(C(O)(C2CCCCC2)C(CN2CCOCC2)c2ccccc2)cc1 (centres undefined)	none
COc1ccccc1OCC(=O)N/N=C/c1c(O)ccc2ccccc12	RGS4 act -7.6
Cc1ccccc1OCC(O)Cn1c(=N)n(Cc2ccccc2)c2ccccc21 (centres undefined)	Kir21 inh -12
COc1ccccc1CNC(=O)CSCc1cnn(-c2ccccc2)c1-n1cccc1	Kir21 inh -5.8
COc1ccc(OC)c(NC(=O)CSCc2cnn(-c3ccccc3)c2-n2cccc2)c1	Kir21 inh -4.3
Cc1ccc(S(=O)(=O)NCCOc2nc(N(C)C)nc(N3CCOCC3)n2)cc1	none
CCOC(=O)N/N=C/c1ccc(C)o1	none
CN1C2CC(OC(=O)C(CO)c3ccccc3)CC1C1OC12 (centres undefined)	RGS4 act -7.9!
Cc1ccc(C(=O)NN2C(=O)/C(=C/c3cccn3C)SC2=S)cc1	none
COc1cccc(C(=O)N(Cc2ccccc2)Cc2cc3cc4c(cc3[nH]c2=O)OCCO4)c1	none
CCC(C)(C)NC(=O)C(c1ccncc1)N(Cc1cccs1)C(=O)Cn1nnc2ccccc21 (centres undefined)	none
Cc1cc(O)cc(C)c1NS(=O)(=O)c1ccc2ccccc2c1	Kir21 inh -6.6
CN(c1cccc(NC(=O)c2cccc([N+](=O)[O-])c2)c1)S(C)(=O)=O	none
CCn1c(CNc2ccc(F)cc2)nnc1SCC(=O)OC1CCCCC1	Kir21 inh -4.5
CCOc1cc(/C=C(/C#N)C(=O)Nc2ccc(O)cc2)cc(Br)c1O	MrgX1 agonist 62
Cc1nn(C)cc1C(C(=O)NC1CCCCC1)N(C(=O)Cn1nnc2ccccc21)c1ccc(F)cc1 (centres undefined)	none
O=C(O)c1cc(-c2ccc(/C=c3\sc4nc5ccc(Br)cc5n4c3=O)o2)ccc1Cl	MrgX1 agonist 42
C[N+]1(C)CCC(=C2c3ccccc3CC(=O)c3sccc32)CC1	RGS4 act -8.3
Cc1onc(-c2c(F)cccc2Cl)c1C(=O)c1ccc(F)cc1	Kir21 inh -4.8
COc1ccccc1C1C=C(c2ccc(C)cc2)Nc2nnnn21 (centres undefined)	none
C/C(=N\N(c1ccccc1)c1ccccc1)c1ccc(O)cc1	Kir21 inh -5.1
CCNC(=S)N/N=C(\C)c1ccc2c(c1)OCCO2	MrgX1 antag -6.5
Cc1nc(CSc2ccc(Cl)cc2)cs1	none
CCn1c(=O)n(CC)c2cc(N3CCCC3)c(NC(=O)c3ccccc3)cc21	none
COc1cccc(NC(=O)Cn2c(=O)n(-c3ccccc3)c(=O)c3oc4ccccc4c32)c1	none
CCOc1ccc(-c2cc(N3C(=O)Nc4ccccc4N3O)n[nH]2)cc1	MrgX1 antag -6.7
CC(Oc1ccc(Cl)cc1Cl)c1nc(-c2ccc(NC(=O)c3ccco3)cc2)no1 (centres undefined)	MrgX1 antag -5
COc1ccc(OC)c(/C=C2\N=C(c3ccccc3)OC2=O)c1	RGS4 act -7.4
CCN1CCN(C(=O)c2ccc(OC3CCN(CCc4ccccc4)CC3)cc2)[C@@H](C)C1=O	none
Cc1ccc2cc(C#N)c(N3CCCN(C(=S)NCCCN(C)C)CC3)nc2c1	none
COc1ccc(CN2C(=O)c3ccccc3C(/C=N/OCc3ccc(Cl)cc3)C2=O)cc1 (centres undefined)	MrgX1 agonist 38
CC(NCc1cc(Br)ccc1OCC(=O)NCc1ccccc1)c1ccccc1 (centres undefined)	Kir21 inh -16
CN(CC(=O)Nc1ccccc1Cl)CC(=O)Nc1ccccc1[N+](=O)[O-]	MrgX1 allo act 10
O=C(Nc1nnc(C2CC2)s1)C1CC(=O)N(c2ccc3c(c2)OCCO3)C1 (centres undefined)	none
